Results published in PMC7424198 (iScience, 2020).

Assay: Thermal unfolding monitored by CD spectroscopy
Assay type: physicochemical
Settings: 20 μM protein, 10 mM phosphate buffer pH 7.4, 2 °C intervals, 20 to 90 °C
In short: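 TM read as the transition point from the first derivative of the CD thermal unfolding curve. Reversibility was checked by comparing spectra recorded before and after heating. The 202 nm signal was followed during denaturation to look for an isodichroic point, which would indicate a two-state helix–unfolded transition. Spectra were recorded on 20 μM protein in 10 mM phosphate buffer.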

Substance: aureocin A53
- transition midpoint (TM) of thermal unfolding: ~54 °C
